ChEMBL document CHEMBL1123193, “The lysine pathway as a target for a new genera of synthetic antibacterial antibiotics?” (1986)
Converted amounts (≈) assume the structure as drawn.

What was measured:
Escherichia coli [1] = test: Minimum inhibitory concentration required for the inhibition of Escherichia coli ATCC 9637; format: functional
Summary of the method: (§1)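 Agar dilution on Davis and Mingioli solid medium, supplemented with amino acids where needed. MIC taken as the lowest concentration giving complete growth inhibition, expressed in micrograms.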

Pseudomonas aeruginosa [2] = test: Not Plasmodium species; format: functional
Pseudomonas aeruginosa [3] = test: Minimum inhibitory concentration required for the inhibition of Pseudomonas aeruginosa A22; format: functional; summary of the method: as §1
Escherichia coli [4] = test: Compound is evaluated for the inhibition of bacterial growth (Escherichia coli ATCC 9637) in the liquid medium at 5 mmol of amino acid; format: functional
Summary of the method: (§2)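 Davis and Mingioli liquid medium, 4.8 mL, inoculated with 0.2 mL of an 18-h liquid culture of the test organism, with 0.1 mL of compound solution added. Growth followed by absorbance at 660 nm. Percent inhibition calculated after 6 h at 37 °C.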

Escherichia coli [5] = test: Compound is evaluated for the inhibition of bacterial growth (Escherichia coli ATCC 9637) in the liquid medium at 2 mmol of amino acid; format: functional; summary of the method: as §2
Escherichia coli [6] = test: Compound is evaluated for the inhibition of bacterial growth (Escherichia coli ATCC 9637) in the liquid medium at 1 mmol of amino acid; format: functional; summary of the method: as §2
Escherichia coli [7] = test: Percent of inhibition of diaminopimelic acid decarboxylase at 5 mmol of amino acids, 1.05 mmol/L of labeled meso-DAP, and 32 umol/L of PLP
Summary of the method: (§3)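 Enzyme was meso-DAP decarboxylase isolated and purified from E. coli ATCC 9637. Inhibition measured as decarboxylation of labeled meso-DAP in the presence of the test amino acid.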

Escherichia coli [8] = test: Percent of inhibition of v decarboxylase at 1 mmol of amino acids, 1.05 mmol/L of labeled meso-DAP, and 32 umol/L of PLP; summary of the method: as §3
Escherichia coli [9] = test: Percent of inhibition of diaminopimelic acid decarboxylase at 2 mmol of amino acids, 1.05 mmol/L of labeled meso-DAP, and 32 umol/L of PLP; summary of the method: as §3
Escherichia coli [10] = test: Percent of inhibition of diaminopimelic acid decarboxylase at 5 mmol of amino acid; summary of the method: as §3
Escherichia coli [11] = test: Percent of inhibition of diaminopimelic acid decarboxylase at 1 mmol of amino acid; summary of the method: as §3
Escherichia coli [12] = test: Minimum inhibitory concentration compared to D-cycloserine, against Escherichia coli DC2; format: functional; summary of the method: as §1
Providencia rettgeri = test: Minimum inhibitory concentration compared to D-cycloserine, against Proteus rettgeri 53.100; format: functional; summary of the method: as §1
Serratia marcescens = test: Minimum inhibitory concentration compared to D-cycloserine, against Serratia marcescens A 174; format: functional; summary of the method: as §1
Escherichia coli [13] = test: Minimum inhibitory concentration compared to D-cycloserine, against Escherichia coli UB 1005; format: functional; summary of the method: as §1
Citrobacter freundii = test: Minimum inhibitory concentration compared to D-cycloserine, against Citrobacter freundii 55.13; format: functional; summary of the method: as §1
Pseudomonas aeruginosa [14] = test: Minimum inhibitory concentration compared to D-cycloserine, against Pseudomonas aeruginosa A22; format: functional; summary of the method: as §1
Escherichia coli [15] = test: Minimum inhibitory concentration compared to D-cycloserine, against Escherichia coli ATCC 9637; format: functional; summary of the method: as §1
[16] = system: Providencia alcalifaciens; test: Minimum inhibitory concentration compared to D-cycloserine, against providencia alcalifaciens 58.62; format: functional; summary of the method: as §1
Klebsiella pneumoniae = test: Minimum inhibitory concentration compared to D-cycloserine, against Klebsiella pneumoniae 53.153; format: functional; summary of the method: as §1
Escherichia coli [17] = test: Percent of inhibition of DAP decarboxylase at 10 mmol of amino acids, 1.05 mmol/L of labeled meso-DAP, and 32 umol/L of PLP; summary of the method: as §3
Enterobacter cloacae = test: Minimum inhibitory concentration compared to D-cycloserine, against Enterobacter cloacae 60.22
Serratia liquefaciens = test: Minimum inhibitory concentration compared to D-cycloserine, against Serratia liquefaciens 52.56; format: functional; summary of the method: as §1
[18] = Minimum inhibitory concentration compared to D-cycloserine, against Moraxella glucidolytica 52.90; format: functional; summary of the method: as §1
Escherichia coli [19] = test: Percent of inhibition of diaminopimelic acid decarboxylase at 1 mmol of amino acids, 1.05 mmol/L of labeled meso-DAP, and 32 umol/L of PLP; summary of the method: as §3
Escherichia coli [20] = test: Percent of inhibition of diaminopimelic acid decarboxylase at 10 mmol of amino acids, 1.05 mmol/L of labeled meso-DAP, and 32 umol/L of PLP; summary of the method: as §3
Escherichia coli [21] = test: Compound is evaluated for the growth of Escherichia coli W7 in the presence lysine in liquid medium; Growth is observed; format: functional, organism-based
Escherichia coli [22] = test: Compound is evaluated for the growth of Escherichia coli W7 in the liquid medium at 100 ug/mL.; Absence of growth; format: functional, organism-based
[23] = Pseudomonas aeruginosa, read-out: MIC

SMILES: CC1(C)S[C@@H]2[C@H](NC(=O)[C@H](N)c3ccccc3)C(=O)N2[C@H]1C(=O)O [AMPICILLIN]
- MIC (Escherichia coli [1]; Escherichia coli, ATCC 9637, read-out: MIC): 5 µg/mL (≈ 14.3 µM)
- MIC (Pseudomonas aeruginosa [2]): 512 µg/mL (≈ 1470 µM)

SMILES: C=C(CC(N)C(=O)O)CC(N)C(=O)O (stereo in doubt; (+)-4)
- MIC (Pseudomonas aeruginosa [3]): 6 µg/mL (≈ 29.7 µM)
- MIC (Escherichia coli [1]): 6 µg/mL (≈ 29.7 µM)

SMILES: CC(N)(CCCC(N)C(=O)O)C(=O)O (stereo not given)
- Inhibition (Escherichia coli [4]): 90%
- Inhibition (Escherichia coli [5]): 74%
- Inhibition (Escherichia coli [6]): 38%
- MIC (Escherichia coli [1]): 512 µg/mL (≈ 2510 µM)
- inhibition (Escherichia coli [7]): 35%
- inhibition (Escherichia coli [8]): 8%
- inhibition (Escherichia coli [9]): 18%

SMILES: NC(/C=C(\Cl)CC(N)C(=O)O)C(=O)O (stereo not given)
- Inhibition (Escherichia coli [4]): 50%
- inhibition (Escherichia coli [10]): 53%
- MIC (Escherichia coli [1]): > 128 µg/mL
- inhibition (Escherichia coli [11]): 18%

SMILES: C=C(C[C@@H](N)C(=O)O)C[C@H](N)C(=O)O
- MIC (Escherichia coli [12]): 4 µg/mL (≈ 19.8 µM)
- MIC (Providencia rettgeri): 64 µg/mL (≈ 317 µM)
- MIC (Serratia marcescens): 4 µg/mL (≈ 19.8 µM)
- MIC (Pseudomonas aeruginosa [3]; [23]): 4 µg/mL (≈ 19.8 µM)
- MIC (Escherichia coli [13]): 2 µg/mL (≈ 9.89 µM)
- MIC (Escherichia coli [1]): 2 µg/mL (≈ 9.89 µM)
- MIC (Citrobacter freundii): 32 µg/mL (≈ 158 µM)
- MIC (Pseudomonas aeruginosa [14]): 16 µg/mL (≈ 79.1 µM)
- MIC (Escherichia coli [15]): 32 µg/mL (≈ 158 µM)
- MIC [16]: 128 µg/mL (≈ 633 µM)
- MIC (Klebsiella pneumoniae): 16 µg/mL (≈ 79.1 µM)
- inhibition (Escherichia coli [17]): 30%
- MIC (Enterobacter cloacae): 16 µg/mL (≈ 79.1 µM)
- inhibition (Escherichia coli [7]): 22%
- MIC (Serratia liquefaciens): 2 µg/mL (≈ 9.89 µM)
- MIC [18]: 16 µg/mL (≈ 79.1 µM)
- inhibition (Escherichia coli [19]): 8%

SMILES: C=C(CC(N)C(=O)O)CC(N)C(=O)O (stereo in doubt; 4)
- inhibition (Escherichia coli [20]): 30%
- Bacterial growth (Escherichia coli [21]): Growth
- inhibition (Escherichia coli [7]): 15%
- inhibition (Escherichia coli [19]): 5%

SMILES: NCCCC[C@H](N)C(=O)O
- Bacterial growth (Escherichia coli [22]): Absence of growth

SMILES: C=C(CC(N)C(=O)O)CC(N)C(=O)O (single isomer, unassigned; (-))
- MIC (Pseudomonas aeruginosa [3]; [23]): 4 µg/mL (≈ 19.8 µM)
- MIC (Escherichia coli [1]; Escherichia coli, ATCC 9637): 4 µg/mL (≈ 19.8 µM)

SMILES: N[C@H](CCC[C@H](N)C(=O)O)C(=O)O
- Bacterial growth (Escherichia coli [22]): Absence of growth
